Kir21 block: inhibitors of mouse Kir2.1 inward-rectifier potassium channel; P35561; HEK293-Kir2.1, FluxOR thallium flux fluorescence; stronger effect = lower value; B-score at 10 µM; 310,000 compounds, 0.85% hits;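 active = fluorescence ratio B-score at or below minus 3 SD of library scores, with starting-brightness B-score within 2 SD, cut at about -4.2 in these data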;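 note: channel flux triggered by added potassium and thallium sulfate stimulus; B-score of peak minus minimum fluorescence over baseline after thallium stimulus; more negative B-score means stronger Kir2.1 block with less thallium influx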
hERG rescue: shields human hERG channel from block by proarrhythmic agents | CHO-hERG, FluxOR thallium flux, dofetilide IC70 present | Q12809 | activation (rescue from dofetilide block), less the hit threshold, % at 10 µM | 310,000 compounds, 0.51% hits;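 active = activation above the mean of controls blocked by dofetilide plus 5 SD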;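 note: thallium influx through hERG after potassium depolarization seen as dye fluorescence rise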
KCNK3 inh: human KCNK3 channel inhibition, primary screen; 340,000 compounds, 0.84% hits; AID 602410; CHO-KCNK3 thallium flux, FluxOR fluorescence; stronger effect = lower value; B-score at 10 µM; O14649;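 active = B-score under library mean minus 4 SD, starting fluorescence ratio at most library mean plus 5 SD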;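 note: more negative B-score means stronger inhibition of thallium flux through KCNK3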
Target sequence (O14649 whole entry, looked up): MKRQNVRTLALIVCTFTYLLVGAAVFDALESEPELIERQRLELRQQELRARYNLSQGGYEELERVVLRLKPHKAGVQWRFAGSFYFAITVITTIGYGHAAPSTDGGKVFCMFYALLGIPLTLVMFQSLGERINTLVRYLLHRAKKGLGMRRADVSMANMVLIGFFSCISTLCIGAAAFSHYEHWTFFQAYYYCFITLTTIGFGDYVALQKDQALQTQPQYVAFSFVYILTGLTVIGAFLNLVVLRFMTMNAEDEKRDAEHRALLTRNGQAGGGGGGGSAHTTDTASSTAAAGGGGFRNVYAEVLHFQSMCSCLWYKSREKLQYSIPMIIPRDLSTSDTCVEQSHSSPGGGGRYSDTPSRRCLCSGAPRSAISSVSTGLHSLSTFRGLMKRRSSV
KCNK9 block: inhibitors of human KCNK9 two-pore domain potassium channel; 310,000 compounds, 1.2% hits; Q9NPC2; B-score at 10 µM; AID 488922; HEK293 KCNK9, FluxOR thallium flux fluorescence; stronger effect = lower value;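 active = ratio B-score over 3 SD below the library mean, with starting fluorescence within 5 SD of its mean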;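 note: negative B-score means less thallium flux so channel inhibition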
KCNQ1 act: human KCNQ1 channel potentiation or activation. P51787. AID 2648. 310,000 compounds, 0.35% hits. B-score at 10 µM. CHO-K1 KCNQ1, thallium flux FluxOR fluorescence; stronger effect = higher value;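 active = fluorescence ratio B-score, a plate-corrected score, at least three library SD, with initial intensity B-score within 5 SD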
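Doses: Single concentration per compound, DMSO matched to controls | Test system: KCNQ1-transfected CHO-K1 cells | Timing: 90 min dye loading and 20 min compound exposure, both at room temperature | Measured by: Kinetic FluxOR thallium fluorescence, 10-s 1-Hz baseline, 110-s post-stimulus read | Medium: Assay buffer with matched DMSO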
KCNQ1 block: blocks the human KCNQ1 potassium channel; 310,000 compounds, 1.3% hits; B-score at 10 µM; CHO-K1 KCNQ1, FluxOR thallium flux fluorescence; stronger effect = higher value;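 active = compounds whose thallium flux B-score, printed positive for inhibition, exceeds three library SD while starting fluorescence stays within three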;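 note: channel opened by potassium depolarization with thallium stimulus after 20 min compound exposure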
Active calls of the source: *; i = inactive; · = not tested or not shown. This is a sample that favours compounds with a hit; in the whole collection about 3.7% have one here.

SMILES	Kir21 block	hERG rescue	KCNK3 inh	KCNK9 block	KCNQ1 act	KCNQ1 block
CCOc1ccc(S(=O)(=O)N2CCOCC2)cc1NC(=O)CN1C(=O)NC2(CCCCC2)C1=O	·	·	i	·	·	·
Cn1nc(-c2ccc(Cl)cc2)nc2c(=O)n(C)c(=O)nc1-2	-1	-7	·	i	9*	i
CCN1C(C)=CC(=O)[C@@H](O)[C@H]1c1ccccc1Br	·	·	i	·	·	·
CCC(=O)N1CCN(c2ccccc2NC(=O)COc2ccc(C(C)C)cc2)CC1	-2.6	-7	i	i	i	i
CN1CCN(C(=O)CCN2C(=O)/C(=C/c3ccc(F)cc3)SC2=S)CC1	0.9	-15	i	i	i	i
Cc1cccc2sc(NC(=O)CN(C)S(=O)(=O)c3ccc(Br)s3)nc12	0.95	-6	-9.9*	i	i	i
Cc1ccc(C(=O)c2cc(C)sc2NC(=O)CN2CCN(C(=O)c3ccco3)CC2)cc1	0.15	-20	i	i	i	9*
CN(C)CCCNC(=O)C[C@H]1C[C@H](C(=O)N2CCCCC2)[C@@]2(CCc3ccccc3)c3[nH]c4ccc(Cl)cc4c3CCN2C1=O	·	·	i	·	·	·
C=CCn1c(SCC(=O)N2c3ccccc3Sc3ccccc32)nnc1-c1ccco1	-0.31	-16	i	i	i	i
Cc1cc(C)nc(N2CCCC(C(=O)NCc3ccccc3)C2)n1 (stereo not drawn)	-2.1	5.2*	i	i	i	i
O=C(NC(=S)NCc1ccc(-c2nc3ccccc3s2)cc1)c1ccco1	0.18	5.5*	i	i	i	i
CCCn1c(C)cc(C(=O)COC(=O)c2cc(S(=O)(=O)NCC(C)C)c(Cl)cc2Cl)c1C	1.4	-9	i	-7*	i	i
COc1ccc(N2CCN(C(=S)NC(=O)c3cccs3)CC2)c([N+](=O)[O-])c1	0.05	-7	i	i	13*	i
Cc1ccc(/C=C2/Sc3ccc(C(=O)NCc4ccccn4)cc3NC2=O)cc1	0.32	-11	i	i	i	i
CN(C)CCCn1c(=O)n(CCc2ccccc2)c(=O)c2c3c(sc21)CCCCC3	-3	-12	i	i	i	i
CCS(=O)(=O)C1=NN2C(=N)/C(=C\c3ccc(OS(=O)(=O)c4ccccc4)c(OC)c3)C(=O)N=C2S1	0.88	-30	·	i	i	i
CN(CC(=O)Nc1ccc(F)cc1)C(=O)COC(=O)/C=C/c1ccccc1[N+](=O)[O-]	·	·	i	·	·	·
Cn1c(=O)c2c(SCC(=O)NC3CCCC3)nc(CC(C)(C)C)nc2n(C)c1=O	0.18	-6	i	i	i	i
Cc1c(-c2nc(-c3ccncc3)no2)cccc1[N+](=O)[O-]	-1.4	-4	i	i	11*	i
CC1(C)OC(=O)N(c2ccccc2)C12C=Cc1cc(Br)ccc1O2 (stereo not drawn)	-0.74	-7	i	-7.2*	i	i
O=C(NNS(=O)(=O)c1ccc([N+](=O)[O-])cc1)c1ccc2ccccc2c1O	3.6	-26	i	i	i	7*
COc1ccc(C(=O)NCCSc2ccccc2)cc1	-1.3	1	i	i	i	i
CN(C)CCCNc1nc2sc3c(c2c(=O)n1CCc1ccccc1)CCCCC3	-5.4*	-14	i	i	i	i
CNC(=O)/C(C#N)=C/c1cccc(Oc2ccccc2)c1	-5.1*	-13	i	i	i	i
CCOC(=O)C1=CC[C@]2(C)c3c(c4ccccc4n3C)C(=O)C1N2C	·	·	i	·	·	·
SMILES	Kir21 block	hERG rescue	KCNK3 inh	KCNK9 block	KCNQ1 act	KCNQ1 block
CN(C)S(=O)(=O)c1ccc(NC=O)cc1	-0.05	-8	i	i	i	i
CCOC(=O)CN(C(=O)COc1nc(-c2ccccc2)cc(C)c1C#N)c1cccc(OC)c1	-3.1	-10	i	i	i	i
CCN1C(=O)C(CC(=O)Nc2ccc(OC)cc2)N(CCc2ccccc2F)C1=S (stereo not drawn)	0	-11	i	i	i	i
CCN(CC)c1ccc(NC(=O)c2ccccn2)cc1S(=O)(=O)Nc1ccccc1OC	·	·	i	·	·	·
CCOc1ccccc1NC(=O)CSc1nnc(-c2ccco2)n1Cc1ccco1	-4	-4	i	i	i	i
CCOC(=O)CN1C(c2ccc(O)cc2)Nc2ccc(Br)cc2C1c1ccccc1 (stereo not drawn)	0.02	-7	i	-7.5*	i	i
O=C(O)c1cc2c(ccc3ccccc32)o1	1.7	-5	i	i	i	i
N#CC1=C(SCc2ccccc2)NC(=O)CC1c1ccco1 (stereo not drawn)	-9.1*	-11	i	i	i	i

Source: PubChem BioAssay
